Screening results as filed in PubChem.
ADAM17 inh – inhibits human ADAM17; P78536; recombinant ADAM17, EDANS/DABCYL FRET peptide cleavage; inhibition, % at 6.95 µM; 370,000 compounds, 0.83% hits; AID 720648;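 active = inhibition above the mean of compounds lying between control limits plus 3 SD, set per campaign, cut at about 8.5% in these data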
Hep lipid drop – hepatic lipid droplet formation modulation | AML12 mouse hepatocytes, oleate lipid droplets, BODIPY imaging | inhibition, % at 6.5 µM | 240,000 compounds, 0.4% hits | AID 1656;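 active = lipid droplet intensity inhibited by at least 50%, with more than 500 cells counted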
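material = mouse AML12 hepatocyte cell line, fixed after treatment | also added = 100 µM oleic acid challenge | doses = compound at 6.5 µM only | schedule = overnight exposure | technique = Image-based BODIPY and DAPI two-channel analysis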
V-ATPase pH – alters yeast V-ATPase proton transport | response, % at 10 µM | S. cerevisiae, pHLuorin cytosolic pH fluorescence | 350,000 compounds, 0.37% hits | AID 504577; in the data active = response mostly above about 7.3%, no sharp cut-off; inactive = mostly below about 5.4%; also: actives read high
ADAM10 inh – inhibitors of human ADAM10. O14672. recombinant ADAM10, EDANS/DABCYL FRET peptide cleavage, 3 h. inhibition, % at 7 µM. 370,000 compounds, 0.62% hits;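 active = inhibition above a per-campaign cutoff equal to the mean of compounds falling between control-based bounds plus 3 SD, cut at about 20% in these data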
Target sequence (O14672 214-748 limits assumed): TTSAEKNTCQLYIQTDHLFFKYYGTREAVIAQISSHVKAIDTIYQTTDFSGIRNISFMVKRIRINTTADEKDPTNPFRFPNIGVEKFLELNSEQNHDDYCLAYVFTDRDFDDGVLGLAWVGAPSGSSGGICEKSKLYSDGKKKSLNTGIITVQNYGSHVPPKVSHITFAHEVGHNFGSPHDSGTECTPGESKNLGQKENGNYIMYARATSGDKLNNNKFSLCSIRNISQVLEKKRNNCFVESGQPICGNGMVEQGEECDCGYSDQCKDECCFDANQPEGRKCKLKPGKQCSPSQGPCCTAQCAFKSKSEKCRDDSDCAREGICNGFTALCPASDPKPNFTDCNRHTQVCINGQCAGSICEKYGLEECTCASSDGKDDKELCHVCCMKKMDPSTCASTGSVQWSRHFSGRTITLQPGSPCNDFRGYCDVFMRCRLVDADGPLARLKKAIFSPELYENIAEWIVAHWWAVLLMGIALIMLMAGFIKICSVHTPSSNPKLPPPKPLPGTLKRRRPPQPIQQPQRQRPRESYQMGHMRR
MPTP block – blocks calcium-induced mitochondrial swelling. isolated mouse mitochondria, Ca2+ swelling absorbance, 30 min. 360,000 compounds, 1.4% hits. inhibition, % at 10 µM. AID 602449;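 active = inhibition of 50% or more, scaled per plate between neutral and stimulator controls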
aDG glyco act – increases alpha dystroglycan glycosylation; Pro5-aDG cells, alpha-DG glycosylation AlphaScreen (IIH6); 0% Pro5, 100% B10-LARGE cell signal; 360,000 compounds, 0.22% hits; activation, % at 10 µM;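 active = activation of at least 8% versus controls, or a plate z-score of at least 8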;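 also: Pro5 are CHO cells carrying HIG-tagged alpha-DG that lacks glycosylation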
Rh123 counter – membrane potential counter-screen of mitochondrial pore inhibitors; shares compounds with MPTP block; isolated mitochondria, Rhodamine 123 fluorescence; inhibition, % at 10 µM; 5,000 compounds, 78% hits; AID 624504; in the data active = inhibition above about 22%
MPTP abs DR – dose response confirmation of mitochondrial permeability transition pore inhibitors | IC50, µM | 780 compounds, 58% hits | isolated mitochondria swelling, absorbance | shares compounds with MPTP block; in the data active = IC50 below about 20 µM
MPTP cs DR – active in counter-screen for permeability transition pore inhibitors. isolated mitochondria counterscreen, fluorescence read-out. shares compounds with MPTP block. IC50, µM. 780 compounds, 49% hits; in the data active = IC50 below about 80 µM
Large screens that a line does not name were inactive (follow-up assays come after a bar, where shown). In the library only some 3.1% were active in any assay of this set; here they are far more common.

O=S1(=O)c2c(cccc2N2CCSCC2)Oc2ccccc2CN1Cc1cn(Cc2cccc(F)c2)nn1	none (no result: Hep lipid drop, V-ATPase pH, MPTP block, aDG glyco act)
O=S(=O)(NCc1cn(Cc2ccccc2)nn1)c1ccccc1Br	none (no result: Hep lipid drop, V-ATPase pH, MPTP block, aDG glyco act)
CCc1ccc(/C=C\C(=O)N2CCc3ccccc3C2)cc1	MPTP block 61 (no result: Hep lipid drop) | Rh123 counter 36
N=c1n(CCN2CCOCC2)c2ccccc2n1CC(O)COc1ccccc1 (stereo unspecified)	none (no result: Hep lipid drop)
c1ccc(COc2ccc(CNCc3cccs3)cc2)cc1	MPTP block 96 (no result: Hep lipid drop) | Rh123 counter inactive | MPTP abs DR 6.4 | MPTP cs DR 31
Fc1cccc(/C=N/Nc2nccnc2Cl)c1	none
CC(/C=C1\SC(=O)N(CC(=O)Nc2ccc(O)cc2)C1=O)=C\c1ccccc1	none
Nc1nc2ccccc2cc1C(=O)NCc1ccc(Cl)cc1Cl	MPTP block 67.1 (no result: ADAM17 inh, Hep lipid drop, V-ATPase pH, ADAM10 inh) | Rh123 counter 97.3
CC1Sc2ccc(S(=O)(=O)N3CCC(C(=O)NCc4ccc(Cl)cc4)CC3)cc2NC1=O (stereo unspecified)	none
Cc1ccc(-c2nnc(SCC(=O)N(C)C)nc2-c2ccc(C)cc2)cc1	MPTP block 73 | Rh123 counter inactive | MPTP abs DR 17 | MPTP cs DR inactive
C/C(=N\NC(=O)CNC(=O)C(c1ccccc1)c1ccccc1)c1ccccc1	none
O=C1/C(=C/c2ccc(O)c([N+](=O)[O-])c2)SC(=S)N1Cc1ccccc1	MPTP block 73 | Rh123 counter 55
CCc1c(C(=O)Nc2cc(C)cc(C)c2)[nH]c(C)c1C(C)=O	MPTP block 79 (no result: Hep lipid drop) | Rh123 counter 84
COc1ccc(NC(=S)NC(NC(=O)c2cccc(Cl)c2)C(Cl)(Cl)Cl)c([N+](=O)[O-])c1 (stereo unspecified)	MPTP block 92 | Rh123 counter 51
O=C(NCCOc1ccccc1)c1ccccc1Cl	none
N=c1n(CCN2CCCCC2)c2ccccc2n1CC(O)COc1ccccc1 (stereo unspecified)	MPTP block 98 (no result: Hep lipid drop) | Rh123 counter inactive | MPTP abs DR 18 | MPTP cs DR 68
N#Cc1ccc(NC(=O)Cn2cnc([N+](=O)[O-])c2)cc1	none
Cc1ccc(NC(=O)Nc2ccc(Cl)cc2)c(Br)c1	MPTP block 102 | Rh123 counter 92
Cc1ccc(OCC(=O)N2N=C(C(F)(F)F)CC2(O)C(C)(C)C)cc1C (stereo unspecified)	MPTP block 79 | Rh123 counter 65
CC(C)c1ccc(NC(=O)CN(Cc2ccccc2)S(C)(=O)=O)cc1	none
CCN(CC)C(=O)CC[C@H]1CC[C@]2(CCCN(Cc3ccc(N(C)C)cc3)C2)O1	none (no result: Hep lipid drop, V-ATPase pH, MPTP block, aDG glyco act)
Cc1ccc(NC(=O)[C@H]2CC(=O)O[C@@H]2c2ccccc2)c(C)c1	none (no result: Hep lipid drop, V-ATPase pH, MPTP block, aDG glyco act)
COC(=O)c1c(NC(=O)CSc2ncnc3ccccc23)sc(C)c1C	none (no result: Hep lipid drop)
O=C(Nc1ccc(Br)cc1)Nc1ccccc1Cl	MPTP block 78 | Rh123 counter 103
CC(=O)c1ccc2c(c1)N(CCCN(C)C)c1ccccc1S2	none (no result: Hep lipid drop)
O=C(NCCSCc1ccco1)Nc1cc(Cl)cc(Cl)c1	MPTP block 86.5 | Rh123 counter 90.2
COc1ccc(C(=O)CSc2nc3ccc([N+](=O)[O-])cc3[nH]2)cc1	MPTP block 99 | Rh123 counter 86
COc1ccc(-c2cc(-c3nnc(SCC(=O)Nc4ccc(-c5nc6ccc(C)cc6s5)cc4)n3N)[nH]n2)cc1	none (no result: Hep lipid drop, V-ATPase pH, MPTP block, aDG glyco act)
Cc1ccccc1N=Nc1ccc(O)c2ncccc12	none
COC(=O)[C@]12C[C@H](CC(=O)N3CCOCC3)C(=O)N(Cc3cccc4ccccc34)C1=C[C@H](C(C)(C)C)O[C@@H]2C	none (no result: Hep lipid drop, V-ATPase pH, MPTP block, aDG glyco act)
Cc1c(CN(C)C(=O)c2sc3cc(Cl)ccc3c2Cl)cnn1C	MPTP block 84 (no result: Hep lipid drop) | Rh123 counter 80
COC(=O)C1=C(C)N(Cc2cccc(C(F)(F)F)c2)C(=NCc2ccc3c(c2)OCO3)NC1c1ccccc1 (stereo unspecified)	none (no result: Hep lipid drop, V-ATPase pH, MPTP block, aDG glyco act)
O=C1[C@@H](CCc2ccccc2)[C@@H]2c3cc4ccccc4cc3C=NN2[C@@H]2c3cc4ccccc4cc3C=NN12	none (no result: Hep lipid drop, V-ATPase pH, MPTP block, aDG glyco act)
FC(F)(F)c1cc(-c2ccco2)nc(NCc2cccnc2)n1	none (no result: Hep lipid drop)
CCn1c2ccccc2c2cc(NC(=O)COC(=O)c3cccc(OC)c3)ccc21	none (no result: Hep lipid drop, V-ATPase pH, MPTP block, aDG glyco act)
CN(C)C(CNc1ccc(C(F)(F)F)cn1)c1ccccc1 (stereo unspecified)	MPTP block 68 | Rh123 counter inactive | MPTP abs DR inactive | MPTP cs DR inactive
COc1ccc(-c2csc(NC(=O)c3ccccc3NS(=O)(=O)c3ccc(C)cc3)n2)cc1	MPTP block 104 | Rh123 counter inactive
CCOc1ccc(Cl)cc1-c1cc(C(=O)Nc2ccc(OC)cc2OC)[nH]n1	none (no result: Hep lipid drop, V-ATPase pH)
Cc1cccc(C(=O)N2CCc3cc(-c4csc(NC(=O)CN5CCCC5)n4)ccc32)c1	MPTP block 86 | Rh123 counter inactive | MPTP abs DR inactive | MPTP cs DR 37
O=[N+]([O-])c1ccccc1CNc1ccc(F)c(Cl)c1	MPTP block 76 | Rh123 counter 80
O=C1NC(=S)S/C1=C\c1cccc([N+](=O)[O-])c1	MPTP block 82 (no result: Hep lipid drop) | Rh123 counter 95
Cc1cc(C)c(C)c(S(=O)(=O)N2CCN(c3ccccn3)CC2)c1C	none
CC1(C)CC(=O)C(=Cc2cn(-c3ccccc3)nc2-c2ccccc2)C(=O)C1	MPTP block 75.8 (no result: Hep lipid drop) | Rh123 counter inactive | MPTP abs DR inactive | MPTP cs DR 5.67
CN1CCN(CCOC2Cc3ccccc3Sc3ccc(Cl)cc32)CC1 (stereo unspecified)	MPTP block 90 | Rh123 counter inactive | MPTP abs DR 6.5 | MPTP cs DR inactive
COC(=O)c1cc2c(c3c4ccccc4n(S(=O)(=O)c4cccc(C)c4)c13)C(=O)N(Cc1ccc(N(C)C)cc1)C2	none (no result: Hep lipid drop, V-ATPase pH, MPTP block, aDG glyco act)
C/C(=N\NC(=O)CCc1ccccc1)C1C(=O)c2ccccc2C1=O	none
C=CCSc1nsc(NC(=O)Nc2ccc(F)cc2)n1	MPTP block 98 | Rh123 counter 78
CCOC(=O)c1cccc(NC(=O)CSc2nc3cccnc3n2C)c1	MPTP block 73.2 | Rh123 counter 28.8
O=C(Nc1ccc([N+](=O)[O-])cc1)C(c1ccccc1)c1ccccc1	MPTP block 82 (no result: Hep lipid drop) | Rh123 counter 108
OCCN1CCN(C2Cc3cc(Cl)ccc3Sc3ccc(Cl)cc32)CC1 (stereo unspecified) (tested in a mixture with another compound)	MPTP block 84 (no result: ADAM17 inh, ADAM10 inh) | Rh123 counter inactive
O=C(NC1CCCC1)C1(C(=O)C2CC2)CC(c2ccccn2)=NO1 (stereo unspecified)	none (no result: Hep lipid drop, V-ATPase pH, MPTP block, aDG glyco act)
Cc1ccc(NC(=O)CN(C)C(=O)c2sc3cc(Cl)ccc3c2Cl)cc1	none (no result: Hep lipid drop)
